In brackets after ≈: the same amount, converted by molar mass.
Columns and labels:
Zeta potential = assay type: physicochemical; settings: Aqueous solution of 2 mmolar concentration in pH 7
S. aureus JE2 biofilm = test: Biofilm formation inhibition, crystal violet staining; assay type: cell-based, Staphylococcus aureus; settings: at MIC
In short: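 S. aureus JE2 initial inocula were exposed to test compound in two-fold dilutions from 16 to 4 μg/mL, with vancomycin or gentamicin at 4 to 1 μg/mL as comparators. Biofilm formed was quantified by crystal violet staining.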

E coli K12 biofilm = test: Biofilm formation inhibition, crystal violet staining; assay type: cell-based, Escherichia coli; settings: at 2 ug/mL
[1] = tested on: HCEC (Immortalized Human Colonic Epithelial Cell); assay type: cell-based; settings: 24 h
[2] = tested on: Psedomonas aeruginosa ATCC 27853; assay type: cell-based, Pseudomonas aeruginosa; settings: ATCC 27853, pH 7
[3] = tested on: HaCaT (Immortalized Human Keratinocyte); assay type: cell-based; settings: 24 h
[4] = tested on: Staphylococcus aureus ATCC 43300 MRSA; assay type: cell-based; settings: ATCC 43300, pH 7
[5] = tested on: Escherichia coli ATCC 25922; assay type: cell-based; settings: ATCC 25922, pH 7
[6] = tested on: Cryptococcus neoformans var. grubii H99 ATCC 20882; assay type: cell-based; settings: ATCC 20882, pH 7
[7] = tested on: Acinetobacter baumannii ATCC 19606; assay type: cell-based; settings: ATCC 19606, pH 7
[8] = tested on: Candida albicans ATCC 90028; assay type: cell-based; settings: ATCC 90028, pH 7
[9] = tested on: Klebsiella pneumoniae ATCC 700603; assay type: cell-based; settings: ATCC 700603, pH 7

`CCCCCCCCCCCCCCCCCC(=O)NCCCC[C@H](NC(=O)CCCCCCCCCCCCCCCCC)C(=O)N[C@@H](CCCCN)C(=O)N[C@@H](CCCCN)C(=O)N[C@@H](CCCCN)C(=O)N[C@@H](CCCCN)C(=O)N[C@@H](CCCCN)C(N)=O` [PA 9] gave a Zeta potential (Zeta potential) of 41.40 ± 1.05 mV.

With `CN[C@H](CC(C)C)C(=O)N[C@H]1C(=O)N[C@@H](CC(N)=O)C(=O)N[C@H]2C(=O)N[C@H]3C(=O)N[C@H](C(=O)N[C@H](C(=O)O)c4cc(O)cc(O)c4-c4cc3ccc4O)[C@H](O)c3ccc(c(Cl)c3)Oc3cc2cc(c3O[C@@H]2O[C@H](CO)[C@@H](O)[C@H](O)[C@H]2O[C@H]2C[C@](C)(N)[C@H](O)[C@H](C)O2)Oc2ccc(cc2Cl)[C@H]1O` [Van, Vancomycin] the “reduction of MRSA biofilm formation” value (S. aureus JE2 biofilm) was “up to 92.80 ± 0.68%”.

With `CNC(C)C1CCC(N)C(OC2C(N)CC(N)C(OC3OCC(C)(O)C(NC)C3O)C2O)O1` (stereo not shown) [Gen, Gentamicin] the “reduction of E coli biofilm formation” value (E coli K12 biofilm) was “about 54. 3%”.

For `CCCCCCCC(=O)NCCCC[C@H](NC(=O)CCCCCCC)C(=O)N[C@@H](CCCCN)C(=O)N[C@@H](CCCCN)C(=O)N[C@@H](CCCCN)C(=O)N[C@@H](CCCCN)C(=O)N[C@@H](CCCCN)C(N)=O` [PA 8], the “IC50 HCEC” value [1] was 19.3 mg/L (≈ 18.6 µM), the “MIC Pa (P. aeruginosa ATCC 27853)” value [2] was greater than 32 mg/L and the “IC50 HaCaT” value [3] was 40.4 mg/L (≈ 38.9 µM). The “MIC Sa (S. aureus ATCC 43300 MRSA)” value [4] was greater than 32 mg/L, the Zeta potential (Zeta potential) was 18.83 ± 1.69 mV and the “MIC Ec (E. coli ATCC 25922)” value [5] was greater than 32 mg/L. For the same compound, the “MIC Cn (C. neoformans var. grubii H99 ATCC 20882)” value [6] was greater than 32 mg/L, the “MIC Ab (A. baumannii ATCC 19606)” value [7] was greater than 32 mg/L and the “MIC Ca (C. albicans ATCC 90028)” value [8] was greater than 32 mg/L. The “MIC Kp (K. pneumoniae ATCC 700603)” value [9] was greater than 32 mg/L.

Source: article PMC7199185 (ACS applied materials & interfaces, 2019)
